# ChEMBL document CHEMBL1123823, “[1-Desamino, 7-lysine, 8-arginine]vasotocin: attachment of reporter groups and affinity ligands through the lysine side chain” (J Med Chem, 1987)
# pEC50: −log10 of the molar value. Where a SMILES comes first, the peptide text is derived from it. Bridges are numbered along the chain shown (N, C = ends). [ ]: non-standard residue; d: D form. The star is where a group is joined. Benzoyl(4-N3) = [N-]=[N+]=Nc1ccc(C(=O)*)cc1; Mpa = O=C(O)CCS
# Assays:
# Rattus norvegicus [1] = assay: (§1) Pressor activity was determined in urethane-anesthetized, phenoxybenzamine treated rats.; type: functional, organism-based; details: read-out: pA2 (converted)
# Rattus norvegicus [2] = assay: as §1; type: functional
# [3] = Toad bladder hydroosmotic activity was determined; type: functional; details: read-out: ED50 (the source's name)
# Summary of the method: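 Osmometric measurement of bladder water permeability. Bladders were suspended in humidified air, and paper disks holding 8 μL of hypertonic Ringer's, with or without peptide at various concentrations, were placed on the outer surface of the bladder wall. The Ringer's contained NaCl 110, KCl 3.5, CaCl₂ 1, MgCl₂ 1, glucose 5.5 and Tris-HCl 10 mmol/L, pH 7.5, 236 mOsm/kg H₂O. Dose-response curves were constructed.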
# Rattus norvegicus [4] = assay: Antidiuretic activity was determined in water loaded, ethanol-anesthetized rats.; type: functional, Urine
pEC50 [3],Structure (SMILES),Kb (Rattus norvegicus [1]),Pressor activity (Rattus norvegicus [2]),Antidiuretic activity (Rattus norvegicus [4])
,CC[C@H](C)[C@@H]1NC(=O)[C@H](Cc2ccc(O)cc2)NC(=O)CCSSC[C@@H](C(=O)N[C@@H](CCCCNC(=O)c2ccc(N=[N+]=[N-])cc2)C(=O)N[C@@H](CCCN=C(N)N)C(=O)NCC(N)=O)NC(=O)[C@H](CC(N)=O)NC(=O)[C@H](CCC(N)=O)NC1=O ([Mpa]YIQNCK(Benzoyl(4-N3))RG-NH2; disulfide 1-6) [listing 1 of 2 here],251 nM,,
6.68,CC[C@H](C)[C@@H]1NC(=O)[C@@H](Cc2ccc(O)cc2)NC(=O)CCSSC[C@@H](C(=O)N[C@H](CCCCNC(=O)CCCCC2SCC3NC(=O)NC32)C(=O)N[C@@H](CCCN=C(N)N)C(=O)NCC(N)=O)NC(=O)[C@H](CC(N)=O)NC(=O)[C@@H](CCC(N)=O)NC1=O (stereo partly drawn),,0 U/mg,4.3 U/mg
,CC[C@H](C)[C@@H]1NC(=O)[C@H](Cc2ccc(O)cc2)NC(=O)CCSSC[C@@H](C(=O)N[C@@H](CCCCNC(=O)c2ccc(N=[N+]=[N-])cc2)C(=O)N[C@@H](CCCN=C(N)N)C(=O)NCC(N)=O)NC(=O)[C@H](CC(N)=O)NC(=O)[C@H](CCC(N)=O)NC1=O ([Mpa]YIQNCK(Benzoyl(4-N3))RG-NH2; disulfide 1-6) [listing 2 of 2 here],,,19.7 U/mg
,CC[C@H](C)[C@@H]1NC(=O)[C@H](Cc2ccc(O)cc2)NC(=O)[C@@H](N)CSSC[C@@H](C(=O)N2CCC[C@H]2C(=O)N[C@@H](CCCN=C(N)N)C(=O)NCC(N)=O)NC(=O)[C@H](CC(N)=O)NC(=O)[C@H](CCC(N)=O)NC1=O [VASOTOCIN] (H-CYIQNCPRG-NH2; disulfide 1-6),,160 U/mg,231 U/mg
,CC[C@H](C)[C@@H]1NC(=O)[C@H](Cc2ccc(O)cc2)NC(=O)CCSSC[C@@H](C(=O)N2CCC[C@H]2C(=O)N[C@@H](CCCN=C(N)N)C(=O)NCC(N)=O)NC(=O)[C@H](CC(N)=O)NC(=O)[C@H](CCC(N)=O)NC1=O ([Mpa]YIQNCPRG-NH2; disulfide 1-6),,256 U/mg,890 U/mg
7.66,CC[C@H](C)[C@@H]1NC(=O)[C@H](Cc2ccc(O)cc2)NC(=O)CCSSC[C@@H](C(=O)N[C@@H](CCCCN)C(=O)N[C@@H](CCCN=C(N)N)C(=O)NCC(N)=O)NC(=O)[C@H](CC(N)=O)NC(=O)[C@H](CCC(N)=O)NC1=O ([Mpa]YIQNCKRG-NH2; disulfide 1-6),,0 U/mg,29 U/mg

Structure (SMILES),pEC50 [3],Kb (Rattus norvegicus [1]),Pressor activity (Rattus norvegicus [2]),Antidiuretic activity (Rattus norvegicus [4])
N=C(N)NCCC[C@H](NC(=O)[C@@H]1CCCN1C(=O)[C@@H]1CSSC[C@H](N)C(=O)N[C@@H](Cc2ccc(O)cc2)C(=O)N[C@@H](Cc2ccccc2)C(=O)N[C@@H](CCC(N)=O)C(=O)N[C@@H](CC(N)=O)C(=O)N1)C(=O)NCC(N)=O [VASOPRESSIN],8.02,,,
